Laboratory results reported in ChEMBL document CHEMBL4765345, “Design, synthesis, and biological evaluation of dual targeting inhibitors of histone deacetylase 6/8 and bromodomain BRPF1” (Eur J Med Chem, 2020).

Assays:
THP-1 [1] = assay: Antiproliferative activity against human THP-1 assessed as reduction in cell growth at 20 uM by CellTiter-non radioactive cell proliferation assay; assay type: functional
[2] = (§1) Cytotoxicity against human HEK293 assessed as reduction in cell viability incubated for 24 hrs by AlamarBlue assay; assay type: cell-based; details: HEK293 cells, read-out: INH
Summary of the method: (§2)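 HEK293 cells were grown at 37 °C under 5% CO2 in DMEM with 10% FCS and 5 mM glutamine and seeded at 1.5 x 10³ cells per well. Compound at 50 μM was added at once. After 24 h AlamarBlue was added for another 21 h, and fluorescence was read at Ex 560/Em 590 nm. Triplicates over three independent experiments.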

Histone deacetylase 8 = target: T1, Histone deacetylase 8 (Homo sapiens, UniProt Q9BY41); assay: Inhibition of human recombinant HDAC8 using H2N-Arg-His-Lys(Ac)-Lys(Ac)-AMC as substrate after 90 mins by fluorescence based micro plate assay
T1 sequence (Q9BY41 whole entry): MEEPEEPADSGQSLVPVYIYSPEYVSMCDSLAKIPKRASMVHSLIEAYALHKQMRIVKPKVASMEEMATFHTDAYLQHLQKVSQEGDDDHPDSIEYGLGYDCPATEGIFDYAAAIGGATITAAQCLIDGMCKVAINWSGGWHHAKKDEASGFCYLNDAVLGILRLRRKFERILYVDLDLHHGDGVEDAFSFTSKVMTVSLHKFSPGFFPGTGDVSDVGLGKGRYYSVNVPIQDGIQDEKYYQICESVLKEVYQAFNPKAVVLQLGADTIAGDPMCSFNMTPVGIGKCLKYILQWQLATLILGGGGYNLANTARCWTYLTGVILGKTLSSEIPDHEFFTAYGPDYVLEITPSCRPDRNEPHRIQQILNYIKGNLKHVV

HL-60 [3] = assay: Antiproliferative activity against human HL60 assessed as reduction in cell growth at 100 uM by CellTiter-non radioactive cell proliferation assay; assay type: functional
Histone deacetylase 1 = Histone deacetylase 1 (Homo sapiens, UniProt Q13547); assay: Inhibition of recombinant human HDAC1 using Z-(Ac)Lys-AMC as substrate after 90 mins by fluorescence based micro plate assay
Summary of the method: (§3)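 Recombinant human HDAC1 or HDAC6 incubated 90 min at 37 °C with 10.5 μM ZMAL (Z-(Ac)Lys-AMC) and increasing inhibitor concentrations, using a homogeneous fluorescence assay. Fluorescence read at Ex 390/Em 460 nm.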

HL-60 [4] = assay: Antiproliferative activity against human HL60 assessed as reduction in cell growth at 20 uM by CellTiter-non radioactive cell proliferation assay; assay type: functional
Peregrin = target: T2, Peregrin (Homo sapiens, UniProt P55201); assay: Binding affinity to BRPF1 (unknown origin) by Isothermal titration calorimetry
T2 sequence (P55201 whole entry): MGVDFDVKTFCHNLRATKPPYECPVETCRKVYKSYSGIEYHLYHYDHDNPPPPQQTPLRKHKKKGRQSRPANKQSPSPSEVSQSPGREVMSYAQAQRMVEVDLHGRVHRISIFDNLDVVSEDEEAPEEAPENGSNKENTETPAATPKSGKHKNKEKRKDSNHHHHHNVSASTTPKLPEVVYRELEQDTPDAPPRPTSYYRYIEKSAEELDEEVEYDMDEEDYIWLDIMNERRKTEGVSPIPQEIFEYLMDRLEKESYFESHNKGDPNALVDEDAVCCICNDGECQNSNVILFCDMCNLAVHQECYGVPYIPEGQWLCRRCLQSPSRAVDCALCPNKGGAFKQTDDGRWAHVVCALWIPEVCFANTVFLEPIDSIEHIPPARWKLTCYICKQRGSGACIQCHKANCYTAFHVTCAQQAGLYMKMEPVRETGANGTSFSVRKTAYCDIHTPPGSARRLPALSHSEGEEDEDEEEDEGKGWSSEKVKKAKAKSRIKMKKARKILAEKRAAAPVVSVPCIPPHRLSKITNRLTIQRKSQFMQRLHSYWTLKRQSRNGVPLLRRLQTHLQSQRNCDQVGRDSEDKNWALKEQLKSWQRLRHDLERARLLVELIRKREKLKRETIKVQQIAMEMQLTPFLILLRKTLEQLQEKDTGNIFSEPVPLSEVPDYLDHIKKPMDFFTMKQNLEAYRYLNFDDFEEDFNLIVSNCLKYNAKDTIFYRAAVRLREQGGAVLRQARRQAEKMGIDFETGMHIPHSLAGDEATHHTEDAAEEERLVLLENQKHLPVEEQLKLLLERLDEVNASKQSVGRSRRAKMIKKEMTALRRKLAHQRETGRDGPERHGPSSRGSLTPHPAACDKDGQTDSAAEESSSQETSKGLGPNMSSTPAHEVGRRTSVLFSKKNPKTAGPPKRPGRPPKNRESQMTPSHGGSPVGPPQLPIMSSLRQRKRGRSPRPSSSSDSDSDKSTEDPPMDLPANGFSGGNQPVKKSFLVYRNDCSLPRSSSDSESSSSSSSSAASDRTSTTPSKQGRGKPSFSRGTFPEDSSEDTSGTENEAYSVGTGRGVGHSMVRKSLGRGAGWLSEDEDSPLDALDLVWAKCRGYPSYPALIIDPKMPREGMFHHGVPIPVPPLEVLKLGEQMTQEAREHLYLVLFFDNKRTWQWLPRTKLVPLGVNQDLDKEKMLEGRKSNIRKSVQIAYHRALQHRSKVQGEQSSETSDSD
Summary of the method: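 Isothermal titration calorimetry with recombinant BRPF1 (200–400 μM) in the injection syringe titrated into ligand (20–40 μM) in the sample cell. Kd was fitted from the titrations and reported with its P99 interval.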

[5] = target: T3, Protein deacetylase HDAC6 (Homo sapiens) (UniProt Q9UBN7); assay: Inhibition of recombinant human HDAC6 at 1 uM using Z-(Ac)Lys-AMC as substrate after 90 mins by fluorescence based micro plate assay; summary of the method: as §3
T3 sequence (whole entry): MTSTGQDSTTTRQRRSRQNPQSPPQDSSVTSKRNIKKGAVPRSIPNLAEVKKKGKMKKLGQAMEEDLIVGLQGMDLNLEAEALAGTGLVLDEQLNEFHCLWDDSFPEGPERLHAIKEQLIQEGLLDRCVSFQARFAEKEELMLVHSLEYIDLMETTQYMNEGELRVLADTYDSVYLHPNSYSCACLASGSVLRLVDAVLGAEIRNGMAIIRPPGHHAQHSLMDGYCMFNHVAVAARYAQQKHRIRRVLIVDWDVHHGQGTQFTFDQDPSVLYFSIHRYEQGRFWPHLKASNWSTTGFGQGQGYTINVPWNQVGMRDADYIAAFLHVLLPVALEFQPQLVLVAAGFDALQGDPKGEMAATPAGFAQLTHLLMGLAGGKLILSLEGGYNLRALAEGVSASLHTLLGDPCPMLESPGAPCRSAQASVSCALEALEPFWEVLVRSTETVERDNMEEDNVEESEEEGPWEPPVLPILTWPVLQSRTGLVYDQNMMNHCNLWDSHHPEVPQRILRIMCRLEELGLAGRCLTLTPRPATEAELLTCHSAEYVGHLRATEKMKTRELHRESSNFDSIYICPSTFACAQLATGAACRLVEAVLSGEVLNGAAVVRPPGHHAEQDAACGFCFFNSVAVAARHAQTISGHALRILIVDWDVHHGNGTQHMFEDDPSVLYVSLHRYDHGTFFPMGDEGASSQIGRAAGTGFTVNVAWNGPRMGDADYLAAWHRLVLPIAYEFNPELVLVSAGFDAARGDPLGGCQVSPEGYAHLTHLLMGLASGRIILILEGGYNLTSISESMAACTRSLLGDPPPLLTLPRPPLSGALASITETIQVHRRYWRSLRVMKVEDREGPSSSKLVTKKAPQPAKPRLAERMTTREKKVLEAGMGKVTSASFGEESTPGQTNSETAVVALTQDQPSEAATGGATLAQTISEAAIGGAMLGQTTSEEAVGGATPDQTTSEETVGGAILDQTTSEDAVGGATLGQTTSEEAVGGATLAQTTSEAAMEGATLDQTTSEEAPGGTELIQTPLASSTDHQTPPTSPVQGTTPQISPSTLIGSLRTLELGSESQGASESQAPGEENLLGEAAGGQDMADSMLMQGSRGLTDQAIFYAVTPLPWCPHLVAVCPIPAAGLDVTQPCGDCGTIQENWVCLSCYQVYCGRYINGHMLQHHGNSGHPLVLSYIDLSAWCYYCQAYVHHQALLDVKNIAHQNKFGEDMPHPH

[6] = target: T3, Protein deacetylase HDAC6 (Homo sapiens); assay: Inhibition of recombinant human HDAC6 at 10 uM using Z-(Ac)Lys-AMC as substrate after 90 mins by fluorescence based micro plate assay; summary of the method: as §3
HL-60 [7] = assay: Antiproliferative activity against human HL60 assessed as reduction in cell growth at 4 uM by CellTiter-non radioactive cell proliferation assay; assay type: functional
Summary of the method: (§4)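 HL60 cells plated at 5000 per well and given inhibitor or DMSO vehicle immediately. Compounds diluted from 200x DMSO stocks; three replicates per concentration. Growth read by CellTiter 96 Aqueous (MTS) assay. GI50 is the concentration cutting metabolically active cells by 50% versus DMSO control, taken from absorbance against log concentration.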

HEK293 = assay: as §1; assay type: cell-based; details: hek293, 24 h; summary of the method: as §2
THP-1 [8] = assay: Antiproliferative activity against human THP-1 assessed as reduction in cell growth at 4 uM by CellTiter-non radioactive cell proliferation assay; assay type: functional
THP-1 [9] = assay: Antiproliferative activity against human THP-1 assessed as reduction in cell growth at 100 uM by CellTiter-non radioactive cell proliferation assay; assay type: functional
THP-1 (Homo sapiens) = assay: Antiproliferative activity against human THP-1 assessed as reduction in metabolically active cells by CellTiter-non radioactive cell proliferation assay
THP-1 [10] = assay: Antiproliferative activity against human THP-1 assessed as reduction in cell growth at 1 uM by CellTiter-non radioactive cell proliferation assay; assay type: functional
HL-60 [11] = assay: Antiproliferative activity against human HL60 assessed as reduction in cell growth at 1 uM by CellTiter-non radioactive cell proliferation assay; assay type: functional
HL-60 [12] = assay: Antiproliferative activity against human HL60 assessed as reduction in cell growth at 50 uM by CellTiter-non radioactive cell proliferation assay; assay type: functional; summary of the method: as §4
[13] = Inhibition of HDAC (unknown origin); parameters: species or system Homo sapiens
[14] = target: T4, Protein deacetylase HDAC6 (Homo sapiens, UniProt Q9UBN7); assay: Inhibition of recombinant human HDAC6 using Z-(Ac)Lys-AMC as substrate after 90 mins by fluorescence based micro plate assay; summary of the method: as §3
T4 sequence (Q9UBN7 whole entry): T3 sequence (whole entry)

[15] = Chemical stability of the compound in standard cellular assay conditions measured after 4 days; assay type: physicochemical; details: 96 h; time 4 day
Summary of the method: (§5)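 Compounds were incubated at 37 °C in DMEM (cellular assay conditions) or in PBS pH 7.4 (in vitro assay conditions) for various times up to 4 days. The parent compound and any hydrolysis products were detected and quantified by HPLC.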

[16] = Stability of the compound in phosphate buffer at pH 7.4 measured after 4 days; assay type: physicochemical; details: pH 7.4, 96 h, time 4 day; summary of the method: as §5

Chain of Histone deacetylase 1 (Q13547 whole entry): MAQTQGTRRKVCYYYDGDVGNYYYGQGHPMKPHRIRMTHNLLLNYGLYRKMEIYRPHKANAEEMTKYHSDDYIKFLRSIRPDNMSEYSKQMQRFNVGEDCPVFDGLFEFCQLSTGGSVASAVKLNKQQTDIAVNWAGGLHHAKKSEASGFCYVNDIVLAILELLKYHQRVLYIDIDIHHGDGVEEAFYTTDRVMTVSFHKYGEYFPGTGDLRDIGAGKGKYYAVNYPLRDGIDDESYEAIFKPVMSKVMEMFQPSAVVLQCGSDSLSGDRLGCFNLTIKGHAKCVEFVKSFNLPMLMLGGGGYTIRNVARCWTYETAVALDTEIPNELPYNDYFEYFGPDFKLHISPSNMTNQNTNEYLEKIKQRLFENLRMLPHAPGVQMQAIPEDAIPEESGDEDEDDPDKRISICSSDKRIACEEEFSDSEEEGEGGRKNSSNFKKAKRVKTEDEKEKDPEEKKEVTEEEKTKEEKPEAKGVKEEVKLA

Compound	inhibition at 20 µM (THP-1 [1])	IC50 (Histone deacetylase 8)	inhibition at 100 µM (HL-60 [3])	IC50 (Histone deacetylase 1)	inhibition at 20 µM (HL-60 [4])	Kd (Peregrin; read-out: Kd)	inhibition at 4 µM (HL-60 [7])	inhibition at 100 µM (THP-1 [9])	inhibition at 1 µM (THP-1 [10])	inhibition at 1 µM (HL-60 [11])	other results
COc1ccc(C(=O)NO)cc1NCc1ccc(OCCCCC(=O)Nc2ccc3c(c2)cc(C)c(=O)n3C)cc1	0%	956 nM	0%	5200 nM	0%	4080 nM	0%	–	–	–	cytotoxicity at 24 h [2]: 15%; inhibition [5]: 50%; inhibition [6]: 68%
COC(=O)c1ccc(OC)c(S(=O)(=O)Nc2ccc3c(c2)cc(C)c(=O)n3C)c1	101%	–	66%	–	44%	–	39%	102%	–	–	Activity (HEK293): Non-Toxic; inhibition at 4 µM (THP-1 [8]): 40%; GI50 (THP-1 (Homo sapiens)): 5500 nM
Cc1cc2cc(NC(=O)c3ccc(S(=O)(=O)Nc4ccc5c(c4)cc(C)c(=O)n5C)cc3)ccc2n(C)c1=O	84%	–	–	–	55%	–	–	73%	0%	20%	inhibition at 50 µM (HL-60 [12]): 48%
O=C(CCCCCCOc1ccccc1C(=O)Nc1ncnc2[nH]cnc12)NO	–	–	–	–	–	–	–	–	–	–	IC50 [13]: 260 nM; Kd (Peregrin): 2700 nM
Cc1cc2cc(NS(=O)(=O)Cc3ccc(C(=O)NO)cc3)ccc2n(C)c1=O	8%	360 nM	27%	545 nM	0%	1500 nM	–	89%	0%	5%	IC50 [14]: 152 nM; Stabilty [15]: Stable; Stabilty [16]: Stable
